According to ChEMBL document CHEMBL2169759, “A new class of selective and potent 7-dehydrocholesterol reductase inhibitors” (J Med Chem, 2012):
pIC50: −log10 of the molar value. The source made the active and inactive calls. The rule behind the calls is not given here.

How the values were obtained:
[1] = system: Nakaseomyces glabratus; assay: Antifungal activity against Candida glabrata DSM 11226 after 48 hrs; type: organism-based; details: in vivo
Summary of the method: (§1)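 MIC against the yeast strains determined according to DIN 58940-84; clotrimazole as positive control.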

[2] = biological target: 3-beta-hydroxysteroid-Delta(8),Delta(7)-isomerase (Homo sapiens) (UniProt Q15125); assay: Inhibition of delta8,7-isomerase in human HL60 cells assessed as accumulation of zymostenol at 50 uM after 24 hrs by GC/MS analysis; type: cell-based; details: HL-60
Summary of the method: (§2)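 HL-60 cells (1 × 10⁶) in lipid-free HL-60 medium given inhibitor at 50 μM or 1 μM (ethanol blank) for 24 h at 37 °C, 5% CO2. Pellet saponified in 1 M NaOH, 1 h at 70 °C, then TBME microextraction with cholestane internal standard. GC-MS sterol pattern compared with blanks and with AY 9944 and BM 15.766 references.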

[3] = biological target: 3-beta-hydroxysteroid-Delta(8),Delta(7)-isomerase (Homo sapiens) (UniProt Q15125); assay: Inhibition of delta8,7-isomerase in human HL60 cells assessed as accumulation of zymostenol at 1 uM after 24 hrs by GC/MS analysis; type: cell-based; details: HL-60; summary of the method: as §2
[4] = Antibacterial activity against Streptococcus entericus DSM 14446 after 36 hrs by disc diffusion method
[5] = Antifungal activity against Hyphopichia burtonii DSM 70663 after 36 hrs by disc diffusion method
[6] = system: Yarrowia lipolytica; assay: Antifungal activity against Yarrowia lipolytica DSM 1345 after 48 hrs; type: organism-based; details: in vivo; summary of the method: as §1
[7] = Antibacterial activity against Pseudomonas antimicrobica DSM 8361 after 36 hrs by disc diffusion method; details: burkholderia gladioli
[8] = biological target: T1, 7-dehydrocholesterol reductase (Homo sapiens) (UniProt Q9UBM7); assay: Inhibition of 7-dehydrocholesterol reductase in human HL60 cells assessed as accumulation of 7-dehydrocholesterol at 50 uM after 24 hrs by GC/MS analysis; type: cell-based; details: HL-60; summary of the method: as §2
T1 sequence (whole entry): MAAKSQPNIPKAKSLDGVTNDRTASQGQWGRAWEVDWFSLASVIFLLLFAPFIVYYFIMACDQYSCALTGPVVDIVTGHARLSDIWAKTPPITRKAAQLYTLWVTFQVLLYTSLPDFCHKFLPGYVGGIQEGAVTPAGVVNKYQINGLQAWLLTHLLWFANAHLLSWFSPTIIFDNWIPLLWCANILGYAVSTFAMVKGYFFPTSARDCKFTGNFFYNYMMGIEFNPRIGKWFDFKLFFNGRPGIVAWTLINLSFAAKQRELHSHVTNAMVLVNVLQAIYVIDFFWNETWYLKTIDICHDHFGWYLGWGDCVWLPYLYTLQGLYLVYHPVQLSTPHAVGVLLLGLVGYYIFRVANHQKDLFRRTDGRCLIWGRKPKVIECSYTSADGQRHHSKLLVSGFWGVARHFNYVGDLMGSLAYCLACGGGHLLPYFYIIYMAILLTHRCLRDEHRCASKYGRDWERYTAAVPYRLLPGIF

[9] = system: Yarrowia lipolytica; assay: Antifungal activity against Yarrowia lipolytica DSM 1345 after 36 hrs by disc diffusion method; type: organism-based; details: in vivo
[10] = Antibacterial activity against Staphylococcus equorum DSM 20675 after 36 hrs by disc diffusion method
[11] = system: Saccharomyces cerevisiae; assay: Antifungal activity against Saccharomyces cerevisiae DSM 1333 after 36 hrs by disc diffusion method; type: organism-based; details: in vivo
[12] = biological target: T1, 7-dehydrocholesterol reductase (Homo sapiens); assay: Inhibition of 7-dehydrocholesterol reductase in human HL60 cells assessed as accumulation of 7-dehydrocholesterol at 1 uM after 24 hrs by GC/MS analysis; type: cell-based; details: HL-60; summary of the method: as §2
[13] = system: Saccharomyces cerevisiae; assay: Antimicrobial activity against Saccharomyces cerevisiae DSM 1333 after 48 hrs; type: organism-based; details: in vivo; summary of the method: as §1
[14] = system: HL-60; assay: Cytotoxicity against human HL60 cells after 24 hrs by MTT assay; type: cell-based; details: HL-60, 24 h
Summary of the method: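 MTT colorimetric assay on HL-60 promyelocytic leukemia cells (RPMI 1640, 10% FBS, no antibiotics, 37 °C, 5% CO2) as a preliminary screen for unspecific cytotoxicity; cisplatin as reference.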

[15] = system: Nakaseomyces glabratus; assay: Antifungal activity against Candida glabrata DSM 11226 after 36 hrs by disc diffusion method; type: organism-based; details: in vivo
[16] = system: Escherichia coli; assay: Antibacterial activity against Escherichia coli DSM 426 after 36 hrs by disc diffusion method; type: organism-based; details: in vivo
[17] = Antifungal activity against Aspergillus brasiliensis DSM 1988 after 36 hrs by disc diffusion method
[18] = biological target: T2, 7-dehydrocholesterol reductase (Homo sapiens, UniProt Q9UBM7); assay: Inhibition of […]-mediated cholesterol biosynthesis in human HL60 cells assessed as inhibition of 2-[13C]acetate after 24 hrs GC/MS analysis; type: cell-based, HL-60
T2 sequence (Q9UBM7 whole entry): T1 sequence (whole entry)
Summary of the method: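 Whole-cell cholesterol synthesis in HL-60 cells, 24 h with inhibitor and sodium 2-¹³C-acetate; six concentrations plus blank, in triplicate. Newly made labeled cholesterol (m/z 372–379, 462–469) measured by GC-MS against cholestane and normalized to Bradford protein. % inhibition against untreated control fitted to a variable-slope sigmoid, bottom fixed at 0, giving IC50; BM 15.766 as reference.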

Chain of 3-beta-hydroxysteroid-Delta(8),Delta(7)-isomerase (Homo sapiens) (Q15125 whole entry, the tested form may be a part): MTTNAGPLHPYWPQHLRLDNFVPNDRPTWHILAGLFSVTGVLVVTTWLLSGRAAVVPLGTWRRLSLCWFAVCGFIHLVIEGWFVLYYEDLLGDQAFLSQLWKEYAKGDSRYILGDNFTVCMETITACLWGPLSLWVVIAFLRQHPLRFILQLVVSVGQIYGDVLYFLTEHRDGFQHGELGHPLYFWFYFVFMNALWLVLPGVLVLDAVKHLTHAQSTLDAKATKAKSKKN

| SMILES | MIC [1] [µg/mL] | isomerase inhibition (active/not active) [2] | inhibition (active/not active) [3] | Activity [4] | Activity [5] | MIC [6] [µg/mL] | Activity [7] | 7-dehydrocholesterol accumulation (active/not active) [8] | Activity [9] | Activity [10] | Activity [11] | 7-DHCR inhibition (active/not active) [12] | MIC [13] [µg/mL] | pIC50 [14] | Activity [15] | Activity [16] | Activity [17] | pIC50 [18] |
| --- | --- | --- | --- | --- | --- | --- | --- | --- | --- | --- | --- | --- | --- | --- | --- | --- | --- | --- |
| COc1ccc(CCN2CCc3cc(OC)c(OC)cc3C2)cc1 | > 20 | Active | Active | Non-toxic | Non-toxic | > 20 | Non-toxic | inactive | Non-toxic | Non-toxic | Non-toxic | inactive | > 20 | < 4.30 | Non-toxic | Non-toxic | Non-toxic | – |
| COc1cc2c(cc1O)CCN(CCc1ccccc1OC)C2 | > 20 | – | – | Non-toxic | Non-toxic | > 20 | Non-toxic | Active | Non-toxic | Non-toxic | Non-toxic | inactive | > 20 | < 4.30 | Non-toxic | Non-toxic | Non-toxic | – |
| Oc1ccc(CCN2CCc3cc(O)ccc3C2)cc1 | > 20 | – | – | Non-toxic | Non-toxic | > 20 | Non-toxic | Active | Non-toxic | Non-toxic | Non-toxic | inactive | > 20 | < 4.30 | Non-toxic | Non-toxic | Non-toxic | – |
| COc1cc2c(cc1O)CCN(CCc1ccc(F)cc1)C2 | > 20 | Active | – | Non-toxic | Toxic | > 20 | Non-toxic | Active | Non-toxic | Non-toxic | Non-toxic | Active | > 20 | < 4.30 | Non-toxic | Non-toxic | Non-toxic | – |
| COc1cc2c(cc1O)CCN(CCc1ccc(OC)c(OC)c1)C2 | > 20 | – | – | Non-toxic | Toxic | > 20 | Non-toxic | – | Non-toxic | Non-toxic | Non-toxic | Active | > 20 | < 4.30 | Non-toxic | Non-toxic | Non-toxic | 5.14 |
| COc1cccc(CCN2CCc3cc(O)c(OC)cc3C2)c1 | > 20 | – | – | Non-toxic | Non-toxic | > 20 | Non-toxic | – | Non-toxic | Non-toxic | Non-toxic | Active | > 20 | < 4.30 | Non-toxic | Non-toxic | Non-toxic | 6.92 |
| COc1ccc(CCN2CCc3cc(OC)c(O)cc3C2)cc1 | > 20 | inactive | inactive | Non-toxic | Non-toxic | > 20 | Non-toxic | inactive | Non-toxic | Non-toxic | Non-toxic | inactive | > 20 | < 4.30 | Non-toxic | Non-toxic | Non-toxic | – |
| Clc1ccccc1C(c1ccccc1)(c1ccccc1)n1ccnc1 [CLOTRIMAZOLE] | < 1 | – | – | – | – | < 1 | – | – | – | – | – | – | < 1 | – | – | – | – | – |
| O=C(O)c1ccc(CCN2CCN(C/C=C/c3ccc(Cl)cc3)CC2)cc1 | – | – | – | – | – | – | – | – | – | – | – | – | – | – | – | – | – | 6.30 |
| COc1ccc2c(c1)CCN(CCc1ccccc1)C2 | > 20 | Active | Active | Non-toxic | Non-toxic | > 20 | Non-toxic | inactive | Non-toxic | Non-toxic | Non-toxic | inactive | > 20 | < 4.30 | Non-toxic | Non-toxic | Non-toxic | – |
| COc1ccc(CCN2CCc3cc4c(cc3C2)OCO4)cc1 | > 20 | Active | Active | Non-toxic | Non-toxic | > 20 | Non-toxic | inactive | Non-toxic | Non-toxic | Non-toxic | inactive | > 20 | < 4.30 | Non-toxic | Non-toxic | Non-toxic | – |
| COc1ccc(CCN2CCc3cc(OC)ccc3C2)cc1 | > 20 | Active | Active | Non-toxic | Non-toxic | > 20 | Non-toxic | inactive | Non-toxic | Non-toxic | Non-toxic | inactive | > 20 | < 4.30 | Non-toxic | Non-toxic | Non-toxic | – |
| COc1ccc(CCN2CCc3cc(O)c(OC)cc3C2)cc1 | > 20 | Active | – | Non-toxic | Toxic | > 20 | Non-toxic | Active | Non-toxic | Non-toxic | Non-toxic | Active | > 20 | < 4.30 | Non-toxic | Non-toxic | Non-toxic | – |
